Measured values as given in ChEMBL document CHEMBL4033710, “Synthesis and biological evaluation of kresoxim-methyl analogues as novel inhibitors of hypoxia-inducible factor (HIF)-1 accumulation in cancer cells” (Bioorg Med Chem Lett, 2017).
Active and inactive are the calls of the source. The calls are words filed in the database; no cut-off is given here.

What was measured:
Assay type in all cases: functional, cell-based
[1] = system: HCT-116; test: Increase in intracellular oxygen content in human HCT116 cells at 5 uM after 6 hrs under hypoxic-condition by mono azo rhodamine/Nuclear-ID Red DNA staining based fluorescence assay
Outline: (§1)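 HCT116 cells treated with compound for 6 h under hypoxia and loaded with the hypoxia-sensitive probe mono azo rhodamine (MAR). MAR fluoresces when its azo group is reduced in hypoxia. Nuclei were counterstained with NUCLEAR-ID Red. The value is the MAR/NUCLEAR-ID fluorescence intensity ratio, compared against a hypoxia control by significance testing.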

[2] = system: HCT-116; test: Inhibition of hypoxia-induced HIF1-alpha accumulation in human HCT116 cells after 6 hrs by immunoblot analysis
Outline: (§2)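 HCT116 cells incubated under hypoxia for 6 h with each compound. HIF-1α protein was detected by immunoblot with specific antibodies, using β-tubulin as loading reference.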

[3] = system: HCT-116; test: Cytotoxicity against human HCT116 cells at 0.625 to 10 uM after 72 hrs under hypoxic condition by methylene blue staining based assay
[4] = system: HCT-116; test: Cytotoxicity against human HCT116 cells after 72 hrs by methylene blue staining based assay; details: HCT-116, 72 h
Outline: (§3)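 HCT116 cells exposed to each analogue for 72 h. Viability read out by methylene blue staining.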

[5] = system: HCT-116; test: Increase in intracellular oxygen content in human HCT116 cells after 6 hrs under hypoxic-condition by mono azo rhodamine/ Nuclear-ID Red DNA staining based fluorescence assay; outline: as §1
[6] = system: HCT-116; test: Inhibition of hypoxia-induced HIF1-alpha accumulation in human HCT116 cells at 5 uM after 6 hrs by immunoblot analysis; outline: as §2
[7] = system: HCT-116; test: Cytotoxicity against human HCT116 cells at 0.625 to 10 uM after 72 hrs by methylene blue staining based assay; outline: as §3

Compound	Activity [1]	inhibition [2]	Activity [3]	IC50 [4]	further results
C=Cc1ccc(COc2cccc(OCc3ccccc3/C(=N\OC)C(=O)OC)c2)cc1	Active	Dose-dependent effect	Active	1.26 µM	–
CO/N=C(/C(=O)OC)c1ccccc1COc1cccc(OCc2ccc(Cl)cc2)c1	–	Dose-dependent effect	Active	1.62 µM	Activity [5]: Dose-dependent effect
CO/N=C(\C)c1cccc(OCc2ccccc2/C(=N\OC)C(=O)OC)c1	Active	–	–	–	–
CO/N=C/c1ccc(OC)c(OCc2ccccc2/C(=N\OC)C(=O)OC)c1	Active	–	–	–	–
CO/N=C(/C(=O)OC)c1ccccc1COc1cccc(OCC#N)c1	inactive	–	inactive	–	inhibition [6]: inactive; Activity [7]: inactive
CO/N=C(/C(=O)OC)c1ccccc1COc1cccc(OCc2ccccc2)c1	Active	–	–	–	–
CO/N=C(/C(=O)OC)c1ccccc1COc1cccc(O)c1	Active	–	–	–	–
CO/N=C/c1cccc(OCc2ccccc2/C(=N\OC)C(=O)OC)c1	Active	–	–	–	–
CO/N=C(/C(=O)OC)c1ccccc1COc1cccc(OCc2cc(C(F)(F)F)cc(C(F)(F)F)c2)c1	Active	Dose-dependent effect	Active	1.36 µM	–
